pIC50, pKi: −log10 of the molar value. “And” between values parts separate entries of the source, which are not always exact repeats. Equal values may be shown once. The source made the active and inactive calls. The rule behind the calls is not given here.
Tests used:
[1] = target: T1, Dihydrofolate reductase (Homo sapiens) (UniProt P00374); assay: Cytotoxicity by selective inhibition against human dihydrofolate reductase (DHFR);NA is no inhibition
T1 sequence (whole entry): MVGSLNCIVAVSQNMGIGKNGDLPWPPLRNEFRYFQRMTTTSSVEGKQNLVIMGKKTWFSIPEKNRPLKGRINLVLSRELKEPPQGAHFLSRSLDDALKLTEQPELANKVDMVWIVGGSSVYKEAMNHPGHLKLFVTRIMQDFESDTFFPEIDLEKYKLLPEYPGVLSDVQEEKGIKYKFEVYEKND

KB = assay: Cytotoxicity against human epidermoid carcinoma KB cell.; type: functional, cell-based
BC = assay: Cytotoxicity against human breast cancer cells.; type: functional, cell-based
Vero [2] = assay: (§1) Cytotoxicity by the selective inhibition against African green monkey kidney […] (vero cells).; type: functional, cell-based; conditions: Chlorocebus sabaeus
[3] = Safety ratio is cytotoxicity to BC cells/IC50 TM4.; type: toxicity, cell-based; conditions: human, BC cells (breast cancer); read-out: Safety ratio
Summary of the method: (§2)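 Ratio of the cytotoxicity IC50 (KB or BC cells, Skehan protocol) to the antiplasmodial IC50 against TM4/8.2 (wild-type DHFR). […] Label was added after 24 h and cultures ran a further 18-24 h.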

[4] = target: Bifunctional dihydrofolate reductase-thymidylate synthase (Plasmodium falciparum K1) (UniProt P13922); assay: Inhibition of the C59R+S108N mutant of dihydrofolate reductase (DHFR)relative to Tmp
Summary of the method: (§3)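 Assayed at 25 °C in 50 mM TES pH 7.0, 75 mM β-mercaptoethanol, 1 mg/mL BSA, with 100 µM H2folate and 100 µM NADPH. A340 was followed. Ki was derived from IC50 = Ki(1+[S]/Km), assuming competitive inhibition.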

[5] = Safety ratio is cytotoxicity to vero cells/IC50 K1.; type: toxicity, cell-based; conditions: monkey, read-out: Safety ratio
Summary of the method: (§4)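 Ratio of the cytotoxicity IC50 (vero, KB or BC cells, Skehan protocol) to the antiplasmodial IC50 against K1CB1 (C59R+S108N DHFR). […] Label was added at 24 h and cultures ran a further 18-24 h. Final DMSO was 0.1%.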

[6] = target: Bifunctional dihydrofolate reductase-thymidylate synthase (Plasmodium falciparum K1) (UniProt P13922); assay: Inhibition of the wild-type dihydrofolate reductase (DHFR) relative to Tmp; summary of the method: as §3
[7] = Safety ratio is cytotoxicity to BC cells/IC50 K1; type: toxicity, cell-based; conditions: human, BC cells (breast cancer); read-out: Safety ratio
Summary of the method: (§5)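 Safety ratio is the mammalian-cell cytotoxicity IC50 (vero, KB or BC cells) divided by the antiplasmodial IC50 against P. falciparum K1CB1 (C59R+S108N DHFR). Parasites were grown in human erythrocytes (1.5% suspension, 1-2% parasitemia) at 37 °C, 3% CO2, with drug dilutions at 0.1% DMSO final. After 24 h, [3H]hypoxanthine was added for a further 18-24 h. IC50 came from sigmoidal incorporation curves.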

[8] = test system: Bifunctional dihydrofolate reductase-thymidylate synthase (Plasmodium falciparum K1), P13922 [UNDEFINED MUTATION]; assay: Ratio of Inhibition of the S108N mutant of dihydrofolate reductase (DHFR) to inhibition of wild type dihydrofolate reductase.
Plasmodium falciparum [9] = assay: IC50 ratio against Plasmodium falciparum K1CB1/TM4; type: functional
[10] = Safety ratio is cytotoxicity to KB cells/IC50 TM4.; type: toxicity, cell-based; conditions: human, KB cells (epidermoid carcinoma); read-out: Safety ratio; summary of the method: as §2
Plasmodium falciparum [11] = assay: In vitro antiplasmodial activity (IC50) against Plasmodium falciparum wtTM4/8.2; type: functional, organism-based
Plasmodium falciparum [12] = assay: Safety ratio as cytotoxicity in vero cells relative to IC50 TM4; type: functional
[13] = target: Bifunctional dihydrofolate reductase-thymidylate synthase (Plasmodium falciparum K1) (UniProt P13922); assay: Inhibition of S108N mutant dihydrofolate reductase (DHFR)relative to Tmp; summary of the method: as §3
[14] = target: Bifunctional dihydrofolate reductase-thymidylate synthase (Plasmodium falciparum K1, UniProt P13922, S108N); assay: Inhibition of the S108N mutant of dihydrofolate reductase (DHFR)
Summary of the method: (§6)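 Assay at 25 °C: 50 mM TES pH 7.0, 75 mM β-mercaptoethanol, 1 mg/mL BSA, 100 µM H2folate and 100 µM NADPH. NADPH oxidation followed at 340 nm. Ki derived from IC50 as Ki(1+[S]/Km), assuming competitive inhibition.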

[15] = test system: Bifunctional dihydrofolate reductase-thymidylate synthase (Plasmodium falciparum K1), P13922 [UNDEFINED MUTATION]; assay: Ratio of Inhibition of the C59R+S108N mutant of dihydrofolate reductase (DHFR) to inhibition of wild type dihydrofolate reductase.
[16] = target: Bifunctional dihydrofolate reductase-thymidylate synthase (Plasmodium falciparum K1, UniProt P13922); assay: Inhibition of the C59R+S108N mutant of dihydrofolate reductase (DHFR); summary of the method: as §6
[17] = Safety ratio is cytotoxicity to KB cells/IC50 K1; type: toxicity, cell-based; conditions: human, KB cells (epidermoid carcinoma); read-out: Safety ratio; summary of the method: as §5
[18] = Safety ratio is cytotoxicity to BC cells/IC50 K1.; type: toxicity, cell-based; conditions: human, BC cells (breast cancer); read-out: Safety ratio; summary of the method: as §4
[19] = Safety ratio is cytotoxicity to KB cells/IC50 K1.; type: toxicity, cell-based; conditions: human, KB cells (epidermoid carcinoma); read-out: Safety ratio; summary of the method: as §4
[20] = target: Bifunctional dihydrofolate reductase-thymidylate synthase (Plasmodium falciparum K1) (UniProt P13922); assay: Inhibition of Plasmodium falciparum wild-type dihydrofolate reductase (DHFR) relative to Pyrimethamine.
Dihydrofolate reductase = target: T2, Dihydrofolate reductase (Homo sapiens, UniProt P00374); assay: Cytotoxicity by selective inhibition against human dihydrofolate reductase (DHFR).
T2 sequence (P00374 whole entry): T1 sequence (whole entry)

[21] = Safety ratio is cytotoxicity to vero cells/IC50 K1; type: toxicity, cell-based; conditions: monkey; summary of the method: as §4
[22] = Safety ratio is cytotoxicity to vero cells/IC50 k1.; type: toxicity, cell-based; conditions: monkey, read-out: Safety ratio; summary of the method: as §4
Plasmodium falciparum [23] = assay: Relative antiplasmodial activity (IC50) compared to Tmp against Plasmodium falciparum K1CB1 DHFR double-mutant (C59R/S108N); type: functional
Plasmodium falciparum [24] = assay: In vitro relative antiplasmodial activity (IC50) compared to Tmp against Plasmodium falciparum TM4/8.2 wild-type; type: functional
[25] = target: Bifunctional dihydrofolate reductase-thymidylate synthase (Plasmodium falciparum K1) (UniProt P13922); assay: (§7) Inhibition of the wild-type dihydrofolate reductase (DHFR) relative to Pyr.; summary of the method: as §3
Plasmodium falciparum [26] = assay: In vitro relative antiplasmodial activity (IC50) compared to Pyr against Plasmodium falciparum TM4/8.2 wild-type; type: functional
Plasmodium falciparum [27] = assay: Relative antiplasmodial activity (IC50) compared to Pyr against Plasmodium falciparum K1CB1 DHFR double-mutant (C59R/S108N); type: functional
[28] = target: Bifunctional dihydrofolate reductase-thymidylate synthase (Plasmodium falciparum K1) (UniProt P13922); assay: as §7; summary of the method: as §3; remark: listed apart in the source
[29] = target: Bifunctional dihydrofolate reductase-thymidylate synthase (Plasmodium falciparum K1) (UniProt P13922); assay: Inhibition of the C59R+S108N mutant of dihydrofolate reductase (DHFR) relative to Pyr.; summary of the method: as §3
Vero [30] = assay: as §1; conditions: Chlorocebus sabaeus
[31] = target: Bifunctional dihydrofolate reductase-thymidylate synthase (Plasmodium falciparum K1) (UniProt P13922); assay: Inhibition of the S108N mutant of dihydrofolate reductase (DHFR) relative to Pyr.; summary of the method: as §3
[32] = Safety ratio is cytotoxicity to vero cells/IC50 KI.; type: toxicity, cell-based; conditions: monkey, read-out: Safety ratio; summary of the method: as §5

Chain of Bifunctional dihydrofolate reductase-thymidylate synthase (Plasmodium falciparum K1, UniProt P13922) (P13922 whole entry): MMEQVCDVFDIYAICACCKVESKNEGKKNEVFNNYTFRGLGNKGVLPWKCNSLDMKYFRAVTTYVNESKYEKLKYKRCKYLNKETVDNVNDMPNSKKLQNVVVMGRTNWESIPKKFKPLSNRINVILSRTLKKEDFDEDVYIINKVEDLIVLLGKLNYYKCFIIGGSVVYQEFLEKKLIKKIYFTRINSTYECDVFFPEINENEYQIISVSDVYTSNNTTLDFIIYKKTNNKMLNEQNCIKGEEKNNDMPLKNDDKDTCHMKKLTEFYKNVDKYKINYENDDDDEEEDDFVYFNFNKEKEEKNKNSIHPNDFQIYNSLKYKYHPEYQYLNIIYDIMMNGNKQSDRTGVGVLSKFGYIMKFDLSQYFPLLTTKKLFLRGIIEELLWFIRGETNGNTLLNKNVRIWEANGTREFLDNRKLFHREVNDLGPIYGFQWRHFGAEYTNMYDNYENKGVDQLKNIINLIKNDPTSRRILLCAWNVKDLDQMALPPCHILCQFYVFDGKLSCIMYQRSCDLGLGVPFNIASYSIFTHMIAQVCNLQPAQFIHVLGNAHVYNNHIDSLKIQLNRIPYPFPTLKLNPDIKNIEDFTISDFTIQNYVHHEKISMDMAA
Chain of Bifunctional dihydrofolate reductase-thymidylate synthase (Plasmodium falciparum K1, UniProt P13922, S108N) (P13922 whole entry, looked up, stated change not applied): as the sequence (P13922 whole entry) above
Chain of Bifunctional dihydrofolate reductase-thymidylate synthase (Plasmodium falciparum K1) (P13922 whole entry, looked up): as the sequence (P13922 whole entry) above
Chain of Bifunctional dihydrofolate reductase-thymidylate synthase (Plasmodium falciparum K1), P13922 [UNDEFINED MUTATION] (P13922 whole entry, looked up, stated change not applied): as the sequence (P13922 whole entry) above

| Structure (SMILES) | pIC50 (KB) | pIC50 (BC) | pIC50 (Vero [2]) | selectivity ratio [3] | selectivity ratio [5] | Ratio [8] | Ratio (Plasmodium falciparum [9]) | selectivity ratio [10] | pIC50 (Plasmodium falciparum [11]) | Safety ratio (Plasmodium falciparum [12]) | pKi [14] | Ratio [15] | pKi [16] | selectivity ratio [19] | Relative activity [20] | further results |
| --- | --- | --- | --- | --- | --- | --- | --- | --- | --- | --- | --- | --- | --- | --- | --- | --- |
| CCCOc1cc(Cc2cnc(N)nc2N)ccc1OCc1cc(OC)c(OC)c(OC)c1 | 3.74 | 4.25 | 4.89 |  |  |  |  |  |  |  |  |  |  |  |  | NI [1]: inactive |
| COc1cc(Cc2cnc(N)nc2N)ccc1OCCCc1ccccc1 | 4.14 | 4.49 | 3.70 | 11 | 17 | 14.8 | 3.9 | 24 | 5.52 | 67 | 7.58 | 24.5 | 7.35 |  |  | Relative activity [4]: 0.2; Relative activity [6]: 0.2; selectivity ratio [7]: 2.7; Relative activity [13]: 0.2; selectivity ratio [17]: 6 |
| Nc1nc(N)c(-c2ccccc2)c(CCCc2ccccc2)n1 | < 3.30 | < 3.30 | < 4.30 | > 2500 | > 22 | 1.8 | 11.5 | > 2500 | 6.70 | >250 | 9.05 | 4.8 | 8.62 | > 217 | 0.9 | selectivity ratio [18]: > 217; NI [1]: inactive |
| COc1ccc(CCCc2nc(N)nc(N)c2-c2cccc(Cl)c2)cc1 | 4.82 | < 3.30 | 5.52 |  |  | 1.8 | 6.8 |  | 6.40 |  | 8.40 | 2.7 | 8.22 |  | 3.7 | pKi (Dihydrofolate reductase): < 5.30 |
| Nc1ncc(Cc2ccc(OCCCOc3cc(Cl)c(Cl)cc3Cl)cc2)c(N)n1 | < 4.30 | < 4.30 | 4.35 |  |  | 26.1 | 1.2 |  | 5.52 | 15 and >17 | 7.63 | 43.4 | 7.41 |  |  | Relative activity [4]: 0.2; Relative activity [6]: 0.09; selectivity ratio [21]: 13; selectivity ratio [22]: 13; Relative activity [13]: 0.2 |
| COc1cc(Cc2cnc(N)nc2N)ccc1OCc1cc(OC)c(OC)c(OC)c1 |  |  |  |  |  |  | 92.7 |  | 6.52 |  | 8.21 |  | 8.06 |  |  | Relative activity (Plasmodium falciparum [23]): 0.2; Relative activity (Plasmodium falciparum [24]): 0.04 |
| CCc1nc(N)nc(N)c1-c1ccc(Br)cc1 |  |  |  |  |  | 105 | 500 |  | 7.30 |  | 7.50 | 148 | 7.35 |  |  | Relative activity [25]: 0.5; Relative activity (Plasmodium falciparum [26]): 0.6; Relative activity (Plasmodium falciparum [27]): 0.8; Relative activity [28]: 1.1; Relative activity [29]: 0.8 |
| CCCCCCc1nc(N)nc(N)c1-c1ccccc1 | 3.95 | 3.57 |  | 4470 | 41 | 4 | 21.7 | 1880 | 7.22 | 857 | 8.92 | 2.3 | 9.15 | 87 | 0.5 | selectivity ratio [18]: 206; pKi (Dihydrofolate reductase): 4.82; pIC50 (Vero [30]): 4.26 |
| CCc1nc(N)nc(N)c1-c1ccc(C(C)(C)C)cc1 | 4.06 | 4.25 | 4.00 | 93.3 |  | 110 | 6.5 | 145 | 6.22 | 172 | 7.18 | 212 | 6.90 | 22 |  | selectivity ratio [18]: 14.4; Relative activity [31]: 2.3; Relative activity [25]: 1; Relative activity (Plasmodium falciparum [26]): 7.5; selectivity ratio [32]: 26; Relative activity (Plasmodium falciparum [27]): 0.1; Relative activity [29]: 2.4 |
| CCOc1cc(Cc2cnc(N)nc2N)ccc1OCc1cc(OC)c(OC)c(OC)c1 | 3.99 | 3.86 | 4.47 |  |  |  |  |  |  |  |  |  |  |  |  | NI [1]: inactive |
| Nc1nc(N)c(-c2cccc(Cl)c2)c(CCOCCCOc2ccccc2)n1 | 5.09 | 5.21 | 4.82 | 15 | 4.5 | 4.5 | 8.3 | 20 | 6.40 | 38 | 8.74 | 4.7 | 8.72 | 2.5 | 0.7 | selectivity ratio [7]: 1.8 |

Source: ChEMBL document CHEMBL1135602 (J Med Chem, 2002)
